rCAG binder: r(CAG) repeat RNA binding | TO-PRO-1 dye displacement fluorescence | inhibition, % at 3 µM | hit rate 1.3% among 370,000 | AID 651821;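 active means inhibition above the plate cutoff, the mean of all test compounds on that plate plus 3 SD, cut at about 35% in these data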;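 further: 0% = DMSO alone and 100% = 100 µM mitoxantrone as full dye displacement; higher means more dye released from RNA so lower well fluorescence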
PRMT1 inh: blocks human protein arginine methyltransferase 1; inhibition, % at 2.79 µM; hit rate 1.3% among 370,000; recombinant PRMT1, activity-based probe fluorescence polarization; Q99873; AID 652257;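 active means inhibition above about 21% made by adding two undisclosed values, limit read from the data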
DAGLB inhibitor: blocks human DAGLB lipase activity | Q8NCG7 | HEK293T DAGLB membrane lysate, EnzChek fluorogenic substrate | inhibition, % at 5.17 µM | hit rate 0.059% among 340,000; in the data active means inhibition above about 34%;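 further: 0% = enzyme with vehicle and 100% = wells lacking enzyme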
LEDGF integ inh: blocks HIV-1 LEDGF/p75-dependent DNA integration. inhibition, % at 3.7 µM. hit rate 0.64% among 370,000. TR-FRET IN-LEDGF/p75 DNA integration, Eu/Cy5. AID 743269;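 active means inhibition above the screen-wide mean plus 3 SD, cut at about 13% in these data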;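 further: signal is the Cy5 over europium emission ratio at 671 and 618 nm; 0% = plate median of compound wells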
HTRA1 inh: blocks human HTRA1 serine peptidase | inhibition, % at 5.96 µM | AID 504803 | hit rate 0.5% among 340,000 | recombinant HTRA1, FP-rhodamine activity-based probe, fluorescence polarization; in the data active means inhibition above about 36%;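 further: 0% = enzyme with DMSO and 100% = wells lacking enzyme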
Target sequence (Q92743 whole entry, looked up): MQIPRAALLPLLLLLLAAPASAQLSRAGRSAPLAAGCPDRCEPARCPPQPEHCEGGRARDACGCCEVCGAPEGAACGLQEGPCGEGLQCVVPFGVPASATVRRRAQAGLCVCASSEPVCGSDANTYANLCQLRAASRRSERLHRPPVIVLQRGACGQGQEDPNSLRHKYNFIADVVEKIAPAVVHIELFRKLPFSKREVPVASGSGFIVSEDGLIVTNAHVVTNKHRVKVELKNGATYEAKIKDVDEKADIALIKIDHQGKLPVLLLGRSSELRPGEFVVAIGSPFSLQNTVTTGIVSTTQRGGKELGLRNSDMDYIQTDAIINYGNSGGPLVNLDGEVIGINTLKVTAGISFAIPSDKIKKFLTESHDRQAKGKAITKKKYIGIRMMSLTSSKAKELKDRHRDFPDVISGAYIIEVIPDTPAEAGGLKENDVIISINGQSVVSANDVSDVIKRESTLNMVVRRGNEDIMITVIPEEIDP
ABHD4 inh: inhibitors of mouse ABHD4; Q8VD66; purified mABHD4, FP-Rh probe fluorescence polarization; inhibition, % at 8.92 µM; hit rate 0.54% among 370,000; AID 720543;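 active means inhibition exceeding the mean over every tested compound plus 3 SD, cut at about 30% in these data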;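 further: 0% = plate median of compound wells and 100% = S159A mutant with DMSO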
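assay system = mABHD4 protein | compound dosing = single nominal dose of 8.92 µM, 0.89% DMSO final | read-out basis = percent inhibition of probe binding, normalized to plate controls | schedule = Enzyme–compound pre-incubation 45 min, then probe 60 min, both 25 °C | detection = fluorescence polarization, excitation 525 nm, emission 598 nm, BODIPY TMR filters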
ABHD4 confirm: confirmation of mouse ABHD4 inhibitors; shares compounds with ABHD4 inh; purified mABHD4, FP-Rh probe fluorescence polarization; inhibition, % at 8.92 µM; hit rate 55% among 1,800; AID 720658;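 active means mean inhibition across replicates above the hit cutoff set in the primary screen, cut at about 30% in these data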;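 further: 0% = wild-type ABHD4 with DMSO and 100% = catalytically dead S159A mutant with DMSO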
The depositor's hits bear a star. This is a sample that favours compounds with a hit; in the whole collection about 3.2% have one here.

How did OCCNc1nc(Nc2ccc(Br)cc2)nc2ccccc12 do in these assays?
rCAG binder: 11.8; PRMT1 inh: -0.8; LEDGF integ inh: 1.1; ABHD4 inh: 33.9*; ABHD4 confirm: 46.8*

What do the screens show for `c1ccc(C[C@H]2CN=C(Nc3ccccc3)N2CCCC2CCCCC2)cc1`?
rCAG binder: 1.6; PRMT1 inh: -0.4; DAGLB inhibitor: -4.0; LEDGF integ inh: -3.0; HTRA1 inh: -9.9; ABHD4 inh: 4.8

What do the screens show for `COc1ccc(C2NCCc3c2[nH]c2ccccc32)cc1CSc1nc2ccccc2s1` (configuration not stated)?
rCAG binder: 12.3; PRMT1 inh: 4.0; DAGLB inhibitor: 1.2; LEDGF integ inh: -1.8; HTRA1 inh: -25.0; ABHD4 inh: 29.7*; ABHD4 confirm: 34.0*

How did CCNC(=S)Nc1ccc(Cl)cc1 do in these assays?
rCAG binder: 4.9; PRMT1 inh: 0.7; DAGLB inhibitor: 1.8; LEDGF integ inh: 0.2; HTRA1 inh: 4.7; ABHD4 inh: 0.4

Results for COc1ccc(/C=N/Nc2cc(C)nc3ccc(OC)cc23)c(OC)c1 ?
rCAG binder: 24.9; PRMT1 inh: -4.1; DAGLB inhibitor: 1.8; LEDGF integ inh: -3.1; HTRA1 inh: 3.8; ABHD4 inh: 30.7*; ABHD4 confirm: 50.8*

Results for CCOC(=O)C(CNc1ccc(O)cc1)NC(=O)c1ccccc1 (configuration not stated) ?
rCAG binder: 15.4; PRMT1 inh: 21.0; LEDGF integ inh: 6.2; ABHD4 inh: 83.5*; ABHD4 confirm: 22.5

Results for COc1cc(CNc2ccc3[nH]c(=O)[nH]c3c2)ccc1OCc1ccccc1 ?
rCAG binder: 4.8; PRMT1 inh: 8.1; DAGLB inhibitor: 1.5; LEDGF integ inh: 3.6; HTRA1 inh: 6.7; ABHD4 inh: 29.6*; ABHD4 confirm: 15.9

Results for CC(NCC(O)COCCC12CC3CC(CC(C3)C1)C2)c1ccccc1 (configuration not stated) ?
rCAG binder: 0.2; PRMT1 inh: -1.4; DAGLB inhibitor: -0.4; LEDGF integ inh: -0.4; HTRA1 inh: -6.5; ABHD4 inh: 30.6*; ABHD4 confirm: 28.4

Results for Cc1nnc(NS(=O)(=O)c2ccc(N=Nc3ccc(N)nc3N)cc2)s1 ?
rCAG binder: 17.2; PRMT1 inh: 10.7; DAGLB inhibitor: 15.5; LEDGF integ inh: -5.2; HTRA1 inh: 7.8; ABHD4 inh: 58.3*; ABHD4 confirm: 34.3*

How did CCCCC1OC2(C)OC(=N)C1(C#N)C(C#N)(C#N)C2c1ccccc1 (configuration not stated) do in these assays?
rCAG binder: 1.3; PRMT1 inh: 18.5; DAGLB inhibitor: -2.5; LEDGF integ inh: 1.1; HTRA1 inh: 5.5; ABHD4 inh: 30.1*; ABHD4 confirm: 10.4

Results for COc1cccc(C(=O)CC(=O)C(=O)Nc2cc(OC)ccc2OC)c1 ?
rCAG binder: 13.1; PRMT1 inh: 20.5; DAGLB inhibitor: 4.4; LEDGF integ inh: -1.4; HTRA1 inh: 2.5; ABHD4 inh: 31.9*; ABHD4 confirm: 7.8

Results for CCc1ccccc1NC(=O)CN(C)C(=O)CSc1nnc(Nc2ccc(C)cc2)s1 ?
rCAG binder: -0.6; PRMT1 inh: -0.2; DAGLB inhibitor: -1.2; LEDGF integ inh: -1.8; HTRA1 inh: -4.3; ABHD4 inh: 6.7

Results for Fc1ccccc1CSc1nc2ccccc2[nH]1 ?
rCAG binder: -2.6; PRMT1 inh: -3.7; DAGLB inhibitor: -8.8; LEDGF integ inh: -0.9; HTRA1 inh: -9.2; ABHD4 inh: -3.7

How did Cn1ccsc1=NC(=O)c1ccc(S(=O)(=O)C(F)F)cc1 do in these assays?
rCAG binder: 4.2; PRMT1 inh: 2.3; DAGLB inhibitor: -1.1; LEDGF integ inh: 2.4; HTRA1 inh: 5.8; ABHD4 inh: 1.5

What do the screens show for `CCCNC(=O)C(CC)NS(=O)(=O)c1ccc(OC)cc1` (configuration not stated)?
rCAG binder: 3.7; PRMT1 inh: 1.6; DAGLB inhibitor: 0.3; LEDGF integ inh: -5.8; HTRA1 inh: -4.9; ABHD4 inh: -12.3

Results for NNc1nc2c(F)cc(F)cc2s1 ?
rCAG binder: 27.0; PRMT1 inh: 4.6; DAGLB inhibitor: -0.1; LEDGF integ inh: 0.4; HTRA1 inh: 13.1; ABHD4 inh: 44.7*; ABHD4 confirm: 8.9

How did CC(C)(C)c1cc[n+](-c2[nH]c(=O)sc2/C=N/NC(=O)c2ccccc2[O-])cc1 do in these assays?
rCAG binder: -1.9; PRMT1 inh: 18.1; DAGLB inhibitor: 3.9; LEDGF integ inh: -0.6; HTRA1 inh: 5.8; ABHD4 inh: 17.6

How did CC(=NNC(=S)SCc1ccccc1)c1ccccn1 do in these assays?
rCAG binder: 9.2; PRMT1 inh: -3.8; DAGLB inhibitor: -1.7; LEDGF integ inh: 0.3; HTRA1 inh: 11.9; ABHD4 inh: 55.7*; ABHD4 confirm: -10.1

Results for CC(C)(C)C1CCC(=NNc2nc3ccccc3[nH]2)CC1 (configuration not stated) ?
rCAG binder: 5.1; PRMT1 inh: 5.3; DAGLB inhibitor: -0.8; LEDGF integ inh: 0.1; HTRA1 inh: 28.8; ABHD4 inh: 3.5

What do the screens show for `COc1ccccc1-n1c(=O)c2c3c(sc2n2c(=S)[nH]nc12)CCC3`?
rCAG binder: 10.2; PRMT1 inh: 3.9; DAGLB inhibitor: 2.9; LEDGF integ inh: -0.4; HTRA1 inh: -3.2; ABHD4 inh: 33.6*; ABHD4 confirm: 29.3

Results for CCN(CC)CCN1C(=O)C2C3c4ccccc4C(c4ccccc43)C2C1=O (configuration not stated) ?
rCAG binder: -10.5; PRMT1 inh: -1.6; DAGLB inhibitor: -1.0; LEDGF integ inh: 0.0; HTRA1 inh: -0.1; ABHD4 inh: 0.7

How did COc1ccccc1N(C)c1cc2c(c3c1ccn3C)C1CCC2C1 (configuration not stated) do in these assays?
rCAG binder: 3.6; PRMT1 inh: 1.1; LEDGF integ inh: 2.3; ABHD4 inh: 33.4*; ABHD4 confirm: 11.7

Results for O=C(O)c1ccc(NS(=O)(=O)c2ccc3c(c2)C(=O)c2ccccc2C3=O)cc1 ?
rCAG binder: 10.0; PRMT1 inh: -0.4; LEDGF integ inh: 0.5; ABHD4 inh: 36.2*; ABHD4 confirm: 58.0*

What do the screens show for `c1ccc(CC2CCN(c3ncnc4sccc34)CC2)cc1`?
rCAG binder: -1.8; PRMT1 inh: -4.4; DAGLB inhibitor: -11.0; LEDGF integ inh: 7.2; HTRA1 inh: -9.0; ABHD4 inh: -6.3

How did Nc1[nH]c(C(=O)c2ccccc2)c(-c2ccc(F)cc2)c1C(=O)NCCc1c[nH]c2ccccc12 do in these assays?
rCAG binder: 10.3; PRMT1 inh: 2.7; LEDGF integ inh: -1.6; ABHD4 inh: 20.4
